The results in this text go back to ChEMBL document CHEMBL1781932 (J Med Chem, 2011).

The subject of data set [1] is Klebsiella pneumoniae. Description: Antimicrobial activity against tetracycline-susceptible Klebsiella pneumoniae isolate 109 by CLSI dilution method. Type of data set: functional. The essentials:
(§1)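 Broth microdilution per CLSI in fresh cation-adjusted Mueller Hinton broth, kept at 4 °C before testing, with defibrinated horse blood added as appropriate. Strains were from ATCC. MIC in µg/mL. Runs were accepted when comparator antibiotics against ATCC quality-control strains fell within recommended ranges.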

Data set [2] deals with Enterococcus faecalis. Briefly: Antimicrobial activity against tetracycline-susceptible Enterococcus faecalis isolate 103 by CLSI dilution method. The class given is functional. The essentials:
as §1

The subject of data set [3] is Staphylococcus aureus. Description: Antimicrobial activity against tetracycline-susceptible Staphylococcus aureus isolate 101 by CLSI dilution method. Type of data set: functional.
Data set [4] relates to Enterococcus faecalis. Description: Antimicrobial activity against tetracycline-resistant Enterococcus faecalis isolate 159 harboring […] gene by CLSI dilution method. The class given is functional.
Data set [5] can be described thus: Cmax in Sprague-Dawley rat at 1 mg/kg, iv administered as single dose measured after 24 to 48 hrs. Particulars: in vivo. Details: dose 1 mg/kg, route intravenous. The class given is ADME, organism-based. The essentials: (§2)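 Sprague-Dawley rats (n = 3) were fasted overnight (minimum 12 h) and given a single dose, iv 1 mg/kg or oral 10 mg/kg, in sterile water. Samples were taken over 24–48 h. PK parameters came from noncompartmental analysis.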

The test system of another data set is Acinetobacter baumannii. Description: Antimicrobial activity against tetracycline-susceptible Acinetobacter baumannii isolate 110 by CLSI dilution method. Type of data set: functional. The essentials: as §1
Data set [6] has as its system Staphylococcus aureus. Briefly: Antimicrobial activity against tetracycline-resistant Staphylococcus aureus isolate 158 harboring tetK gene by CLSI dilution method. The class given is functional.
In data set [7] the test system is Streptococcus pneumoniae. Description: Antimicrobial activity against tetracycline-susceptible Streptococcus pneumoniae isolate 106 by CLSI dilution method. Type of data set: functional. The essentials: as §1
Data set [8] in a line: Apparent volume of distribution in Sprague-Dawley rat at 1 mg/kg, iv administered as single dose measured after 24 to 48 hrs. Particulars: in vivo.
In data set [9] the test system is Escherichia coli. Description: Antimicrobial activity against tetracycline-resistant Escherichia coli isolate 155 harboring tetA gene by CLSI dilution method. The class given is functional.
A short description of data set [10]: Elimination half life in Sprague-Dawley rat at 1 mg/kg, iv administered as single dose. Details: dose 1 mg/kg, route intravenous. The class given is ADME, organism-based. Particulars: in vivo, read-out: beta t1/2 (converted). The essentials: as §2
Data set [11] can be described thus: Clearance in Sprague-Dawley rat at 1 mg/kg, iv administered as single dose measured after 24 to 48 hrs. The class given is ADME, organism-based. Details: dose 1 mg/kg, route intravenous. The note with it: in vivo. The method, boiled down:
as §2

The test system of the next data set is Rattus norvegicus. Briefly: Oral bioavailability in Sprague-Dawley rat at 10 mg/kg administered as single dose. The class given is ADME, organism-based. Particulars: in vivo. The essentials: as §2
Data set [12] relates to Streptococcus pneumoniae. Description: Antimicrobial activity against tetracycline-resistant Streptococcus pneumoniae isolate 160 harboring tetM gene by CLSI dilution method. The class given is functional.
A further data set has as its system Pseudomonas aeruginosa. Briefly: Antimicrobial activity against tetracycline-susceptible Pseudomonas aeruginosa isolate 111 by CLSI dilution method. The class given is functional. The method, boiled down:
as §1

Data set [13] relates to Klebsiella pneumoniae. Briefly: Antimicrobial activity against tetracycline-resistant Klebsiella pneumoniae isolate 153 harboring tetA gene by CLSI dilution method. The class given is functional.
Data set [14] relates to Staphylococcus aureus. Description: Antimicrobial activity against tetracycline-susceptible Staphylococcus aureus Smith isolate 100 infected in iv dosed mouse systemic infection model assessed as survival of mouse administered 60 mins post infection measured up to 48 hrs. Particulars: Smith isolate 100, iv, read-out: PD50. The class given is functional. The method, boiled down: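 Mouse septicemia model with S. aureus ATCC 13709 mixed with 5% mucin, given intraperitoneally at 2.1×10^6 cfu/mouse. Compound was dosed intravenously 60 min after infection at 0.3–30 mg/kg in sterile water, 6 mice/dose group, with untreated infection controls. Survival was followed over 48 h. PD50 was derived by Probit analysis with 95% CI.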

For data set [15], the system named is Staphylococcus aureus. Description: Antimicrobial activity against methicillin-, tetracycline-resistant Staphylococcus aureus isolate 161 harboring tetM gene by CLSI dilution method. Type of data set: functional.
Data set [16] deals with Staphylococcus aureus. Briefly: Antimicrobial activity against tetracycline-susceptible Staphylococcus aureus Smith isolate 100 by CLSI dilution method. The class given is functional.
Data set [17] in a line: AUC (0 to infinity) in Sprague-Dawley rat at 1 mg/kg, iv administered as single dose measured after 24 to 48 hrs. Particulars: plasma. Details: time infinity, dose 1 mg/kg, route intravenous. Type of data set: ADME, organism-based. The essentials: as §2
For data set [18], the system named is Escherichia coli. Briefly: Antimicrobial activity against tetracycline-susceptible Escherichia coli isolate 107 by CLSI dilution method. The class given is functional. The method, boiled down:
as §1

For another data set, the system named is Enterobacter cloacae. Briefly: Antimicrobial activity against tetracycline-susceptible Enterobacter cloacae isolate 108 by CLSI dilution method. Type of data set: functional. The essentials:
as §1

Converted amounts (≈) assume the structure as drawn.

Take `CN(C)[C@@H]1C(O)=C(C(N)=O)C(=O)[C@@]2(O)C(O)=C3C(=O)c4c(c(F)c5ccc(CNC(C)(C)C)cc5c4O)C[C@H]3C[C@@H]12`: the MIC against Klebsiella pneumoniae [1] came to 2 µg/mL (≈ 3.52 µM); with Enterococcus faecalis [2], 0.0313 µg/mL (≈ 0.0551 µM); in the data set on Staphylococcus aureus [3], 0.5 µg/mL (≈ 0.881 µM); with Enterococcus faecalis [4], 1 µg/mL (≈ 1.76 µM); against Acinetobacter baumannii, 0.25 µg/mL (≈ 0.44 µM); in the data set on Staphylococcus aureus [6] it was 0.0156 µg/mL (≈ 0.0275 µM). The MIC was 0.0156 µg/mL (≈ 0.0275 µM) in the data set with Streptococcus pneumoniae [7]; 4 µg/mL (≈ 7.05 µM) with Escherichia coli [9]; 0.0313 µg/mL (≈ 0.0551 µM) with Streptococcus pneumoniae [12]; 16 µg/mL (≈ 28.2 µM) with Pseudomonas aeruginosa; 4 µg/mL (≈ 7.05 µM) against Klebsiella pneumoniae [13]; 1 µg/mL (≈ 1.76 µM) against Staphylococcus aureus [15]. Moreover, in the data set with Staphylococcus aureus [16], the minimal inhibitory concentration (MIC) came out at 0.5 µg/mL (≈ 0.881 µM). This compound registered a Cmax in data set [5] of 278 ng/mL. Also, the Vd in [8] stood at 11.9 L/kg. In addition, the half-life in data set [10] is 7.82 h. This compound showed a clearance in data set [11] of 17.7 mL/min/kg. The compound also returned a F with Rattus norvegicus of 1.2%. In addition, the ED50 with Staphylococcus aureus [14] was found to be 0.35 mg/kg. Moreover, in data set [17], the total exposure AUC(0-inf) worked out at 975 ng·h/mL.
As for `CN(C)[C@@H]1C(O)=C(C(N)=O)C(=O)[C@@]2(O)C(O)=C3C(=O)c4c(c(F)c5ccc(CN6CC(F)C6)cc5c4O)C[C@H]3C[C@@H]12`, the MIC came out at 4 µg/mL (≈ 7.02 µM) in the data set with Klebsiella pneumoniae [1]; 0.25 µg/mL (≈ 0.439 µM) in the data set on Enterococcus faecalis [2]; 0.5 µg/mL (≈ 0.878 µM) against Staphylococcus aureus [3]; 1 µg/mL (≈ 1.76 µM) against Enterococcus faecalis [4]; 4 µg/mL (≈ 7.02 µM) against Escherichia coli [18]; 1 µg/mL (≈ 1.76 µM) against Acinetobacter baumannii. Further, the MIC in the data set with Staphylococcus aureus [6] is 0.25 µg/mL (≈ 0.439 µM); with Streptococcus pneumoniae [7] it was 0.25 µg/mL (≈ 0.439 µM); in the data set on Escherichia coli [9], 8 µg/mL (≈ 14 µM); in the data set on Pseudomonas aeruginosa, more than 32 µg/mL; against Klebsiella pneumoniae [13], 8 µg/mL (≈ 14 µM); in the data set on Staphylococcus aureus [15], 1 µg/mL (≈ 1.76 µM). The MIC in the data set with Staphylococcus aureus [16] was determined as 1 µg/mL (≈ 1.76 µM); against Enterobacter cloacae, 8 µg/mL (≈ 14 µM). In data set [5], this compound displayed a Cmax of 358 ng/mL. Further, the Vd in data set [8] amounted to 3.06 L/kg. In addition, the half-life in data set [10] was 2.22 h. In data set [11], this compound yielded a clearance of 16.1 mL/min/kg. In addition, in the data set on Rattus norvegicus, the F is given as 16.7%. Also, the area under the curve AUC(0-inf) in data set [17] was 1040 ng·h/mL.
For `COc1c2c(c(O)c3cc(CNC4CC4)ccc13)C(=O)C1=C(O)[C@]3(O)C(=O)C(C(N)=O)=C(O)[C@@H](N(C)C)[C@@H]3C[C@@H]1C2`, the MIC with Klebsiella pneumoniae [1] came to 2 µg/mL (≈ 3.55 µM); in the data set on Enterococcus faecalis [2], 0.0625 µg/mL (≈ 0.111 µM); in the data set on Staphylococcus aureus [3], 0.0625 µg/mL (≈ 0.111 µM); against Enterococcus faecalis [4], 2 µg/mL (≈ 3.55 µM); in the data set with Escherichia coli [18] it was 0.5 µg/mL (≈ 0.887 µM); against Acinetobacter baumannii it was 0.25 µg/mL (≈ 0.444 µM). The MIC is 0.0313 µg/mL (≈ 0.0555 µM) in the data set with Staphylococcus aureus [6]; 0.0156 µg/mL (≈ 0.0277 µM) with Streptococcus pneumoniae [7]; 8 µg/mL (≈ 14.2 µM) with Escherichia coli [9]; 0.125 µg/mL (≈ 0.222 µM) in the data set on Streptococcus pneumoniae [12]; 16 µg/mL (≈ 28.4 µM) against Pseudomonas aeruginosa; 8 µg/mL (≈ 14.2 µM) against Klebsiella pneumoniae [13]. In addition, the MIC came out at 2 µg/mL (≈ 3.55 µM) with Staphylococcus aureus [15], 0.25 µg/mL (≈ 0.444 µM) in the data set on Staphylococcus aureus [16] and 4 µg/mL (≈ 7.1 µM) against Enterobacter cloacae. In [5], this compound came in with a maximum concentration (Cmax) of 124 ng/mL. Besides, the Vd in data set [8] turned out to be 8.4 L/kg. Besides, in [10], the half-life was 2.17 h. In data set [11], this compound had a clearance of 45.4 mL/min/kg. In the data set with Rattus norvegicus, the F is recorded as 12.5%. In addition, in the data set on Staphylococcus aureus [14], the ED50 was 0.6 mg/kg. The same compound came in with a total exposure AUC(0-inf) in data set [17] of 385 ng·h/mL.
Consider `COc1c2c(c(O)c3cc(CNCC(C)C)ccc13)C(=O)C1=C(O)[C@]3(O)C(=O)C(C(N)=O)=C(O)[C@@H](N(C)C)[C@@H]3C[C@@H]1C2`, for which the MIC against Klebsiella pneumoniae [1] amounted to 1 µg/mL (≈ 1.73 µM); in the data set with Enterococcus faecalis [2], 0.0625 µg/mL (≈ 0.108 µM); against Enterococcus faecalis [4], 2 µg/mL (≈ 3.45 µM); against Escherichia coli [18], 1 µg/mL (≈ 1.73 µM); in the data set on Acinetobacter baumannii, 0.25 µg/mL (≈ 0.431 µM); in the data set with Staphylococcus aureus [6], 0.016 µg/mL (≈ 0.0276 µM). In addition, the MIC in the data set on Streptococcus pneumoniae [7] worked out at 0.0156 µg/mL (≈ 0.0269 µM); against Escherichia coli [9], 4 µg/mL (≈ 6.9 µM); against Streptococcus pneumoniae [12] it was 0.125 µg/mL (≈ 0.216 µM); in the data set on Pseudomonas aeruginosa it was 16 µg/mL (≈ 27.6 µM); in the data set on Klebsiella pneumoniae [13] it was 8 µg/mL (≈ 13.8 µM); with Staphylococcus aureus [15] it was 2 µg/mL (≈ 3.45 µM). Moreover, the minimum inhibitory concentration (MIC) was found to be 0.5 µg/mL (≈ 0.863 µM) against Staphylococcus aureus [16] and 2 µg/mL (≈ 3.45 µM) in the data set on Enterobacter cloacae. In addition, the Cmax in data set [5] amounted to 414 ng/mL. In addition, the Vd in [8] stood at 9.6 L/kg. Further, the half-life in [10] is 5.4 h. The compound further had a clearance in data set [11] of 20.5 mL/min/kg. The compound further had a F in the data set with Rattus norvegicus of 2.7%. In addition, the ED50 in the data set on Staphylococcus aureus [14] is less than 0.3 mg/kg. For the same compound, the AUC(0-inf) in data set [17] was 815 ng·h/mL.

In general, MIC refers to the lowest concentration that inhibits growth of the organism. By Cmax is commonly meant the peak of the concentration-time curve. The clearance is a measure of how efficiently the substance is removed, as volume per time. For orientation: AUC(0-inf) means the area under the concentration-time curve extrapolated to infinity. Low readings indicate low exposure, high ones high exposure.
